Data taken from the M2OR odorant receptor database.

The compounds below were run against T1, OR8D1 (Homo sapiens) (UniProt Q8WZ84). Conditions: stereoisomer not certain.
T1 sequence (whole entry): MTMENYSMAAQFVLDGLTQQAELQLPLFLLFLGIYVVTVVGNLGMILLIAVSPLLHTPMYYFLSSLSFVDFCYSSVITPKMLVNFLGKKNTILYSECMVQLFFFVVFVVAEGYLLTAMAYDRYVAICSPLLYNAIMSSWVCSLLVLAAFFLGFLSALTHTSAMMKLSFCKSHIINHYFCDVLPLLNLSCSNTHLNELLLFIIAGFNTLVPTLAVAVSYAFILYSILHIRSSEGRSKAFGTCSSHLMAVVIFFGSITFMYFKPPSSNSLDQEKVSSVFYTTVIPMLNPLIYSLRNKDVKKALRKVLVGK
How it was run: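 Transient luciferase assays in mammalian cell lines were common, though methods varied by source. The values come from published papers and their supplementary material, with extra details from the original authors when needed. Responsive refers to a measured signal the original authors judged statistically different from baseline, and non-responsive (inactive) to the remainder.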
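Further: active if original authors judged signal statistically different from baseline.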

Odorant receptor agonist call, inactive:
CC(C)=CC1CC(C)CCO1 (configuration not stated), CC(=O)OCCc1ccccc1, CCCCCC(=O)OCC, COc1ccc(C)cc1O, CCC(=O)O, CCCCCCCC(=O)OCC, CCCSSSC, C=C(C)C1CC=C(C)CC1 (configuration not stated), CC1=CCC2CC1C2(C)C (configuration not stated), C=CC(=C)CCC=C(C)C, CCOC(=O)C=Cc1ccccc1, CCC=CCC=O, C=CC(=O)CC=CCC, C=CC(=O)CC, C=Cc1ccc(O)cc1, CCCCC=CC=CC=O, CCCCCCCCCC(=O)[O-].[H+], CCCCCc1ccccn1, CCCSSCCC, CCOC(=O)CCC(C)C, CCCCCCC(=O)[O-].[H+], CC(=O)C(C)O (configuration not stated), CCCCCCOC(C)=O, CC1=CCC(C(C)C)C=C1 (configuration not stated), Cc1occc1S, Cc1ccc(O)cc1, OCC=Cc1ccccc1, CC(=O)c1ccc(C)cc1, OCCc1ccccc1, CC(C)CC=O, COc1nccnc1C(C)C, CCCCCCCC(=O)[O-].[H+], CCc1ccc(O)cc1, CCCCCC=CCCC=O, Cc1cccc(O)c1, CCC(C)C=O (configuration not stated), CCCCCC=CC=CC=O
